IC50 and EC50 data for twelve compounds are collected here from ChEMBL document CHEMBL1140976, “1,2,3,4-tetrahydro-2-thioxopyrimidine analogs of combretastatin-A4” (Eur J Med Chem, 2008).

As a reminder, the IC50 is the concentration needed to halve the response being measured. A lower IC50 goes with higher potency. What is called EC50 is the concentration needed to bring the measured effect to its halfway point.

Holding throughout (assay type): functional, cell-based
One test concerns B16. Nature of the test: Cytotoxicity against mouse B16 cells after 72 hrs by MTT assay. The following applies: B16, 72 h. The method in brief:
(§1)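 72-h MTT assay on murine cell lines (B16 melanoma, L1210 leukemia) grown in culture. IC50 is the compound concentration needed to reduce the cell population by 50% relative to an untreated control.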

The subject of another test is L1210. As to the kind of experiment: Cytotoxicity against mouse L1210 cells after 72 hrs by MTT assay. The following applies: L1210, 72 h. Summed up: as §1
Another test concerns A10. As to the kind of experiment: Reduction of cellular microtubules in interphase rat A10 cells. Summed up:
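Interphase cellular microtubules scored in A-10 aortic smooth muscle cells after exposure to compound. EC50 is the effective concentration that causes 50% loss of cellular microtubules.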

A value given as a limit tells only on which side of the number the result lay.

On to `COc1ccc(C2C=C(c3cc(OC)c(OC)c(OC)c3)NC(=S)N2)cc1OC` (stereo unspecified), for which the results for the IC50 with B16 and in the test on L1210 were over 100 µM and 56.3 µM, respectively.

For `COc1ccc(OC)c(C2C=C(c3cc(OC)c(OC)c(OC)c3)NC(=S)N2)c1` (stereo unspecified), the IC50 in the test on B16 stood at 36 µM; in the test with L1210 it was 32 µM.

As for `COc1ccc(C2C=C(c3cc(OC)c(OC)c(OC)c3)NC(=S)N2)cc1[N+](=O)[O-]` (stereo unspecified), the IC50 with B16 and in the test on L1210 was over 100 µM throughout.

Consider `COc1cc(C2=CC(c3ccc(Cl)cc3)NC(=S)N2)cc(OC)c1OC` (stereo unspecified), for which the IC50 in the test on B16 amounted to 55.5 µM; in the test on L1210 it was 48.3 µM.

As for `COc1cc(C2=CC(c3cc(OC)c(OC)c(OC)c3)NC(=S)N2)cc(OC)c1OC` (stereo unspecified), the IC50 in the test with B16 and with L1210 was over 100 µM each time.

On to `COc1cc(OC)c(C2C=C(c3cc(OC)c(OC)c(OC)c3)NC(=S)N2)c(OC)c1` (stereo unspecified), for which the figures for the IC50 in the test with B16 and with L1210 were 6.3 µM and 5.7 µM, respectively.

As to `COc1cc(OC)c(C2C=C(c3cc(OC)ccc3OC)NC(=S)N2)c(OC)c1` (stereo unspecified), the IC50 is 6.1 µM with B16 and 0.4 µM in the test with L1210. In the test on A10, this compound returned an EC50 of 2.9 µM.

Regarding `COc1ccc(OC)c(C2=CC(c3ccc(OC)c([N+](=O)[O-])c3)NC(=S)N2)c1` (stereo unspecified), the figures for the IC50 in the test on B16 and in the test with L1210 were 42 µM and 2.2 µM, respectively.

With `COc1cccc(C2C=C(c3cc(OC)c(OC)c(OC)c3)NC(=S)N2)c1` (stereo unspecified), the IC50 with B16 is 59.5 µM; in the test with L1210, over 100 µM.

Take `COc1ccc(C2C=C(c3cc(OC)c(OC)c(OC)c3)NC(=S)N2)cc1O` (stereo unspecified): the IC50 with B16 was 6 µM; in the test with L1210 it was 0.5 µM. In the test with A10, a half-maximal response (EC50) required 4.4 µM.

On to `COc1cc(C2=CC(c3ccc([N+](=O)[O-])cc3)NC(=S)N2)cc(OC)c1OC` (stereo unspecified), for which the IC50 with B16 and in the test with L1210 was over 100 µM in each case.

Consider `COc1ccc(/C=C\c2cc(OC)c(OC)c(OC)c2)cc1O` [COMBRETASTATIN A4], for which the IC50 stood at 0.003 µM in the test on B16 and 0.002 µM in the test with L1210.
